Reference: ChEMBL document CHEMBL3259680, “Discovery and Biological Evaluation of Novel Dual EGFR/c-Met Inhibitors” (ACS Med Chem Lett, 2014)
Active and inactive are the calls of the source. No cut-off for these calls is given here.

Experiments:
Insulin receptor = Insulin receptor (Homo sapiens, UniProt P06213); assay: Inhibition of recombinant INSR (unknown origin) using fluorescent dye-labelled KKSRGDYMTMQIG peptide peptide as substrate after 1 hr by IMAP assay
[1] = target: T1, Hepatocyte growth factor receptor (Homo sapiens, UniProt P08581); assay: Inhibition of recombinant c-MET (unknown origin) using poly-AEKY peptide as substrate by ADPGlo assay; conditions: TDE = time-dependent effect
[2] = Cytotoxicity against human HCC827 cells after 48 hrs by MTT assay; assay type: functional, cell-based; conditions: HCC827, 48 h
NCI-H1975 = assay: Cytotoxicity against human NCI-H1975 cells after 48 hrs by MTT assay; assay type: functional, cell-based; conditions: NCI-H1975, 48 h
[3] = target: T2, Epidermal growth factor receptor (Homo sapiens, UniProt P00533); assay: Inhibition of recombinant EGFR (unknown origin) using poly-GT peptide as substrate by Transcreener assay
[4] = target: Epidermal growth factor receptor (Homo sapiens, UniProt P00533, L858R); assay: Inhibition of recombinant EGFR L858R mutant (unknown origin) using poly-GT peptide as substrate after 1 hr by Transcreener assay; assay type: protein assay
A549 = assay: Cytotoxicity against human A549 cells after 48 hrs by MTT assay; assay type: functional, cell-based; conditions: A549, 48 h
[5] = target: T1, Hepatocyte growth factor receptor; assay: Inhibition of recombinant c-MET (unknown origin) using poly-AEKY peptide as substrate after 60 mins by ADPGlo assay
NCI-H1993 [6] = assay: Cytotoxicity against human NCI-H1993 cells after 48 hrs by MTT assay; assay type: functional, cell-based; conditions: NCI-H1993, 48 h
[7] = target: T2, Epidermal growth factor receptor; assay: Inhibition of EGFR (unknown origin) phosphorylation by cell-based Western blot analysis
[8] = Cytotoxicity against mouse NIH/3T3 cells after 48 hrs by MTT assay; assay type: cell-based; conditions: NIH3T3, 48 h
[9] = target: T1, Hepatocyte growth factor receptor; assay: Inhibition of c-MET (unknown origin) phosphorylation by cell-based Western blot analysis
DU-145 = assay: Antiinvasive activity in human DU145 cells assessed as inhibition of HGF-induced cell motility preincubated for 1 hr before HGF treatment measured after 24 hrs by cell scattering assay; assay type: functional, cell-based
[10] = target: Receptor-type tyrosine-protein kinase FLT3 (Homo sapiens) (UniProt P36888); assay: Inhibition of recombinant FLT3 (unknown origin) at 1 uM
In short: (§1)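 Single-point screen at 1 μM on a recombinant panel of 34 clinically relevant kinases; percent inhibition reported.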

MDCK [11] = assay: Antiinvasive activity in MDCK cells assessed as inhibition of HGF-induced cell motility preincubated at 0.3 uM for 1 hr before HGF treatment measured after 48 hrs by cell scattering assay; assay type: functional, cell-based; conditions: Canis lupus familiaris
[12] = target: Tyrosine-protein kinase receptor UFO (Homo sapiens) (UniProt P30530); assay: Inhibition of recombinant AXL (unknown origin) at 1 uM; in short: as §1
[13] = target: T2, Epidermal growth factor receptor; assay: Inhibition of EGFR phosphorylation in human NCI-H1993 cells at 1 uM after 1 hr by Western blot analysis; assay type: cell-based
[14] = target: Proto-oncogene tyrosine-protein kinase receptor Ret (Homo sapiens) (UniProt P07949); assay: Inhibition of recombinant RET (unknown origin) at 1 uM; in short: as §1
[15] = target: T2, Epidermal growth factor receptor; assay: Competitive inhibition of recombinant EGFR (unknown origin) using poly-GT peptide as substrate by Lineweaver-Burk double reciprocal plot method
In short: (§2)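 Recombinant enzyme activity (Vmax) measured at varied ATP and inhibitor concentrations; signal shifts (ΔS) plotted as Lineweaver–Burk double reciprocal plot to assess binding mode versus ATP.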

NCI-H1993 [16] = assay: Induction of apoptosis in human NCI-H1993 cells at 1 uM after 24 hrs using propidium iodide by flow cytometry; assay type: functional, cell-based
In short: (§3)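 Apoptosis read by flow cytometry; means ± SD of at least 3 independent experiments; unpaired 2-tailed Student's t test against DMSO-treated cells, p < 0.05.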

[17] = target: T1, Hepatocyte growth factor receptor; assay: Competitive inhibition of recombinant c-MET (unknown origin) using poly-AEKY peptide as substrate by Lineweaver-Burk double reciprocal plot method; in short: as §2
[18] = target: T1, Hepatocyte growth factor receptor; assay: Inhibition of c-MET phosphorylation in human NCI-H1993 cells at 1 uM after 1 hr by Western blot analysis; assay type: cell-based
HCC827 = assay: Induction of apoptosis in human HCC827 cells at 1 uM after 24 hrs using propidium iodide by flow cytometry; assay type: functional, cell-based; in short: as §3
[19] = target: T1, Hepatocyte growth factor receptor; assay: Inhibition of c-MET phosphorylation in human HCC827 cells at 1 uM after 1 hr by Western blot analysis; assay type: cell-based
[20] = target: T2, Epidermal growth factor receptor; assay: Inhibition of EGFR phosphorylation in human HCC827 cells at 1 uM after 1 hr by Western blot analysis; assay type: cell-based
[21] = target: Receptor tyrosine-protein kinase erbB-2 (Homo sapiens) (UniProt P04626); assay: Inhibition of recombinant ErbB2 (unknown origin) at 1 uM; in short: as §1
[22] = target: Mast/stem cell growth factor receptor Kit (Homo sapiens) (UniProt P10721); assay: Inhibition of recombinant c-KIT (unknown origin) at 1 uM; in short: as §1
[23] = target: Epithelial discoidin domain-containing receptor 1 (Homo sapiens) (UniProt Q08345); assay: Inhibition of recombinant DDR1 (unknown origin) at 1 uM; in short: as §1
MDCK [24] = assay: Cytotoxicity against MDCK cells assessed as cell death at 1 uM after 48 hrs; assay type: cell-based, Canis lupus familiaris; conditions: dog

IC50 (Insulin receptor) [µM]	inhibition [1]	IC50 [3] [µM]	IC50 [4] [µM]	IC50 [5] [µM]	SMILES	IC50 [2] [µM]	IC50 (NCI-H1975) [µM]	IC50 (A549) [µM]	IC50 (NCI-H1993 [6]) [µM]	IC50 [8] [µM]	also measured
11.8	tde	0.572	0.578	1.66	COc1cc2c(Oc3ccc(NS(=O)(=O)c4cc(-c5ccsc5)ccc4F)cc3F)ccnc2cc1OCCCN1CCN(C)CC1	2.82	4.1	4.36	4	–	–
7.87	tde	0.084	0.369	0.564	COc1cc2c(Oc3ccc(NS(=O)(=O)c4cccc(-c5cnn(C)c5)c4)cc3F)ccnc2cc1OCCCN1CCN(C)CC1	2.83	6.12	8.85	6.24	2.48	inhibition [7]: inactive; inhibition [9]: Active
> 12.5	tde	1.05	1.16	2.71	COc1cc2c(Oc3ccc(NS(=O)(=O)c4cccc(-c5cccs5)c4)cc3F)ccnc2cc1OCCCN1CCN(C)CC1	5.03	4.52	3.92	4.03	–	–
> 12.5	tde	3.86	2.9	0.978	COc1cc2c(Oc3ccc(NS(=O)(=O)c4cccc(-c5ccoc5)c4)cc3F)ccnc2cc1OCCCN1CCOCC1	4.17	8.93	8.21	4.46	–	–
–	–	–	–	0.007	CCOc1ccn(-c2ccc(F)cc2)c(=O)c1C(=O)Nc1ccc(Oc2ccnc(N)c2Cl)c(F)c1 [BMS-777607]	–	–	–	1.11	–	IC50 (DU-145): 0.2 µM
2.87	tde	0.094	0.31	0.398	COc1cc2c(Oc3ccc(NS(=O)(=O)c4cccc(-c5ccsc5)c4)cc3F)ccnc2cc1OCCCN1CCN(C)CC1	1.94	2.3	4.75	1.36	2.35	inhibition [10]: > 70%; Activity (MDCK [11]): Active; inhibition [12]: > 70%; IC50 (DU-145): 1.1 µM; inhibition [13]: Active; inhibition [14]: > 70%; inhibition [15]: Active; Activity (NCI-H1993 [16]): inactive; inhibition [17]: Active; inhibition [18]: Active; Activity (HCC827): Active; inhibition [19]: inactive; inhibition [20]: inactive; inhibition [21]: > 70%; inhibition [22]: > 70%; inhibition [23]: > 70%; Activity (MDCK [24]): Toxic
–	–	–	–	–	CN(C)C/C=C/C(=O)Nc1cc2c(Nc3ccc(F)c(Cl)c3)ncnc2cc1O[C@H]1CCOC1 [AFATINIB]	–	–	–	> 12.5	3.6	Activity (NCI-H1993 [16]): inactive; Activity (HCC827): Active
> 12.5	tde	1.2	1.85	2.69	COc1cc2c(Oc3ccc(NS(=O)(=O)c4ccc(-c5ccsc5)cc4)cc3F)ccnc2cc1OCCCN1CCN(C)CC1	4.61	7.71	6.78	5.04	–	–
> 12.5	tde	4.35	7.54	1.23	COc1cc2c(Oc3ccc(NS(=O)(=O)c4ccc(-c5cnn(C)c5)cc4)cc3F)ccnc2cc1OCCCN1CCN(C)CC1	5.9	> 10	> 10	4.33	–	–
–	–	–	–	–	C#Cc1cccc(Nc2ncnc3cc(OCCOC)c(OCCOC)cc23)c1	–	–	–	–	–	Activity (NCI-H1993 [16]): inactive; Activity (HCC827): Active
–	–	–	–	–	C[C@@H](Oc1cc(-c2cnn(C3CCNCC3)c2)cnc1N)c1c(Cl)ccc(F)c1Cl [CRIZOTINIB]	–	–	–	0.061	0.364	Activity (NCI-H1993 [16]): inactive
5.23	tde	0.168	0.283	1.05	COc1cc2c(Oc3ccc(NS(=O)(=O)c4cccc(-c5ccoc5)c4)cc3F)ccnc2cc1OCCCN1CCN(C)CC1	2.5	2.96	3.65	2.69	1.76	inhibition [7]: inactive; inhibition [9]: Active
0.039	tde	7.67	> 16	0.005	COc1cc2c(Oc3ccc(NC(=O)c4c(C)n(C)n(-c5ccccc5)c4=O)cc3F)ccnc2cc1OCCCN1CCN(C)CC1	2.58	1.06	1.24	0.002	0.066	inhibition [7]: inactive; inhibition [9]: Active
0.17	–	> 16	> 16	0.007	COc1cc2c(Oc3ccc(NC(=O)c4c(C)n(C)n(-c5ccccc5)c4=O)cc3F)ccnc2cc1OCCCN1CCOCC1	2.51	1.46	1.19	0.005	0.074	inhibition [7]: inactive; inhibition [9]: Active
> 12.5	tde	1.37	1.97	1.72	COc1cc2c(Oc3ccc(NS(=O)(=O)c4cccc(-c5cnn(C)c5)c4)cc3F)ccnc2cc1OCCCN1CCOCC1	5.01	6.91	6.44	5.23	–	–
> 12.5	tde	1.91	1.9	2.71	COc1cc2c(Oc3ccc(NS(=O)(=O)c4cccc(-c5ccco5)c4)cc3F)ccnc2cc1OCCCN1CCN(C)CC1	3.11	1.62	–	> 10	3.2	–
